CHRM1 PAM = human CHRM1 positive allosteric modulation | AID 588819 | P11229 | activation, % at 3 µM | CHO-K1 hM1, Fluo-8 calcium fluorescence, ACh EC20; 0% = ACh EC20, 100% = maximal ACh | actives 0.088% (n = 360,000); in the data active means activation above about 19%, passing the limit was not always enough
Target sequence (P11229 whole entry, looked up): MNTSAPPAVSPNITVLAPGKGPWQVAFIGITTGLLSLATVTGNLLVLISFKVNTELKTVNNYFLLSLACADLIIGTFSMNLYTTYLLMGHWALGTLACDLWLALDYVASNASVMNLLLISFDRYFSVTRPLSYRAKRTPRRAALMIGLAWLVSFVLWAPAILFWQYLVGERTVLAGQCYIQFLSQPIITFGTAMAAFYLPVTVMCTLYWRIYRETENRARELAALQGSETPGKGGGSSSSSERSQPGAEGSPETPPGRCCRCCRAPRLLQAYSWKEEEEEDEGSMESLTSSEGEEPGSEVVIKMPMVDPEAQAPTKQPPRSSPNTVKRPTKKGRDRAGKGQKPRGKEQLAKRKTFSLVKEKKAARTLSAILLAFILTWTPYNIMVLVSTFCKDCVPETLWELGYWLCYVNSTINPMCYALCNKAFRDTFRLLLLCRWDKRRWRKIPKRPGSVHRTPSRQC
M1 antag = human CHRM1 antagonism. CHO-K1 hM1, Fluo-8 calcium fluorescence, ACh EC80 antagonist. inhibition, % at 3 µM. actives 1.3% (n = 360,000);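 active means percent inhibition above its own plate's cutoff, namely the mean of that plate's compound wells plus 3 SD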;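 further: peak over basal fluorescence ratio during 140 s after agonist addition; 0% = ACh EC80 plus DMSO and 100% = DMSO alone without agonist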
TAAR1 antagonist = antagonists of human TAAR1. CHO RD-HGA16 TAAR1, Fluo-8 calcium fluorescence, antagonist. inhibition, % at 3 µM. actives 1.5% (n = 360,000);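 active means inhibition above a per-plate cutoff, the mean inhibition of test compounds on that plate plus 3 SD, cut at about 49% in these data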;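 further: 0% = DMSO plus EC80 beta-PEA response and 100% = DMSO alone without agonist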
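Test system – hTAAR1-expressing CHO RD-HGA16 cells, Gα16-coupled · Reagent – β-PEA at EC80 concentration, post-compound challenge · Compound dosing – 3 µM, single point · Timing – 140 s kinetic read after compound, 140 s after agonist · Detection – Fluo-8 intracellular calcium dye fluorescence, real-time kinetic reads · Control set – DMSO and EC80 PEA controls · Repeats – n of 1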
TAAR1 ag = agonists of human TAAR1. CHO RD-HGA16 TAAR1, Fluo-8 calcium fluorescence; vehicle wells 0%, saturating PEA agonist 100%. actives 0.99% (n = 360,000). activation, % at 3 µM. Q96RJ0. AID 624467;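 active means activation above the mean activation of all test compounds in the run plus 3 SD, cut at about 38% in these data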
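Test system: RD-HGA16 (CHO) cells co-expressing Gα16 and hTAAR1; dosing: one-point dosing at 3 µM (nominal); timing: 17-24 h seeding, 75 min 37 °C dye, 30 min RT; signal: kinetic Fluo-8 calcium fluorescence; read-out basis: % activation relative to PEA EC100 response; controls: DMSO and PEA EC100; replicates: n 1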
m5-HT2A agonist = activates the mouse 5-HT2A serotonin receptor. actives 0.66% (n = 360,000). AID 624169. activation, % at 7.6 µM. CHO-K1 mHTR2A beta-arrestin complementation, luminescence; percent of 30 µM serotonin response. P35363;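 active means activation above a run cutoff, the mean activation of all tested compounds plus 3 SD, cut at about 14% in these data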;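 further: 0% = plate median of compound wells and 100% = 30 µM serotonin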
M1 ag = human M1 muscarinic receptor agonism | actives 0.33% (n = 360,000) | AID 588814 | P11229 | CHO-K1 hM1, Fluo-8 calcium fluorescence, agonist mode; 0% DMSO, 100% acetylcholine EC100 | activation, % at 3 µM;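 active means activation above the run's mean compound activation plus 3 SD, cut at about 16% in these data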;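 further: peak over basal fluorescence ratio within a 140 s kinetic read after compound addition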
Starred values were filed as active, the others as inactive; nt = no result given. The list is not random: actives were taken first. Their share in the collection is about 3.9%.

SMILES	CHRM1 PAM	M1 antag	TAAR1 antagonist	TAAR1 ag	m5-HT2A agonist	M1 ag
COc1ccc(-c2nc(NC(=O)c3[nH]c(C)c(C(C)=O)c3C)sc2C)cc1	-5	11	88*	46*	-5	-2
O=[N+]([O-])c1ccc(NN=Cc2ccccc2O)nc1	-7	-1	27	35	-23	0
C/C=C(/C)C(=O)OC1c2c(ccc3ccc(=O)oc23)OC(C)(C)C1OC(C)=O (stereo unspecified)	-9	4	48	46*	-4	-1
c1ccc2[nH]c(CCCCc3nc4ccccc4[nH]3)nc2c1	12	-9	-1	38*	-7	-6
CSc1ccc(CN2CCC(Oc3ccc(C(=O)N4CCCC4)cc3)CC2)cc1	-23	87*	-30	10	-6	-5
C=CC[C@H]1CC(C)=C[C@H](CC=C)N1C(=O)c1cc(COc2ccccc2SC)on1	-6	18	53*	1	-7	-1
Cc1c(C(=O)N2CCc3ccccc3C2)oc2ccc(S(=O)(=O)N3CCCCCC3)cc12	-11	4	-1	42*	-4	-7
Cc1ccc(C(=O)N/C(=C\c2ccc([N+](=O)[O-])cc2)C(=O)NCCc2ccccc2)cc1	-3	8	14	43*	-5	-4
CCCCCCCCCC[N+](C)(C)CC/C=C1/c2ccccc2Sc2ccc(Cl)cc21	-33	83*	nt	nt	-6	-8
CCOc1ccccc1CNC(=O)c1ccc(NC(=O)C2=CSCCO2)cc1	12	-16	11	5	2	-1
CN(C)N1C(N)=C(C#N)C(c2cccs2)C2=C1CCCC2=O (stereo unspecified)	2	0	13	5	-3	-5
CCOc1ccccc1N(CC(=O)NCCSCc1ccco1)S(=O)(=O)c1ccccc1	-10	21	50*	0	-7	-3
O=C1[C@@H]2[C@H](C(=O)N1C[C@@H](COCc1ccccc1)Oc1cccc3c1S(=O)(=O)N(CCc1ccc(F)cc1)C[C@H](COCc1ccccc1)O3)[C@@H]1C=C[C@H]2C1	nt	nt	-7	3	nt	nt
CCOC(=O)N1CCC(NCCNC(=O)c2ccco2)CC1	-7	21	-10	4	4	-2
Cc1ccc2c3c(cccc13)-c1ccccc1C2=O	1	-2	11	2	5	-8
O=C(CN1CCN(C(c2ccccc2)c2ccccc2)CC1)N1CCN(c2ccccc2)CC1	-24	81*	-36	-1	2	-10
CC(C)CC1C(=O)N(Cc2cn(CCC3OCCO3)nn2)CCS(=O)(=O)N1Cc1ccc(-c2ccc(F)cc2)cc1 (stereo unspecified)	3	-8	54*	9	0	-3
COc1ccc(C(=O)C(=O)c2ccc(OCCO)cc2)cc1	30*	-20	23	11	3	2
COC(=O)/C(C#N)=C(/Nc1ccc(F)c(Cl)c1)C(F)(F)F	6	-8	-19	3	-1	-4
Cc1ccc(-c2csc(N3CCN(c4cc5c(cc4Cl)nc(-c4ccncc4)n5CCN4CCCCC4)CC3)n2)cc1	3	-16	7	0	-7	-7
CCc1nc2ccc(C(=O)NCCCn3ccnc3)cn2c1N(CC)C(=O)NCCc1ccccc1	5	-11	-16	2	-4	-4
CCc1nn2cc(C(=O)c3cc(Cl)ccc3O)cnc2c1-c1ccc(F)cc1	-7	43*	-1	1	-4	-6
Cc1ccc(/C=C/C(=O)O)cc1S(=O)(=O)N1CCc2ccccc2C1	8	0	-2	2	2	-7
CC(=O)C1=C(O)C(=O)N(c2ccc(O)cc2)C1c1ccccc1Cl (stereo unspecified)	14	-22	2	6	-3	-1
CC(C)(C)OC(=O)C[C@@H]1C/C=C\C[C@@H](CC(=O)N(CCO)Cc2ccccc2)C(=O)NC[C@@H](c2ccccc2)OC1=O	-1	9	23	13	-10	-4
O=C(C1CC(c2ccc(F)cc2)=NO1)N1CCN(c2ccccc2)CC1 (stereo unspecified)	-9	47*	1	0	-5	-3

Screens as filed in PubChem.
